Experimental data as given in ChEMBL document CHEMBL1151838, “Isariotins E and F, spirocyclic and bicyclic hemiacetals from the entomopathogenic fungus Isaria tenuipes BCC 12625” (J Nat Prod, 2009).
Converted amounts (≈) assume the structure as drawn.

Experiments:
[1] = tested on: KB; test: Cytotoxicity against human KB cells by SRB assay; assay type: functional, cell-based
In short: (§1)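 Colorimetric cytotoxicity assay. IC50 given as mean ± SD (n = 3), curve fits with R2 > 0.9. Ellipticine served as positive control.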

[2] = Cytotoxicity against human BC cells by SRB assay; assay type: functional, cell-based; in short: as §1
[3] = tested on: Vero; test: Cytotoxicity against african green monkey Vero cells by SRB assay; assay type: cell-based, Chlorocebus sabaeus; in short: as §1
[4] = tested on: NCI-H187; test: Cytotoxicity against human NCI-H187 cells by SRB assay; assay type: functional, cell-based; in short: as §1
[5] = tested on: Candida albicans; test: Antifungal activity against Candida albicans; assay type: functional, organism-based
In short: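 Colorimetric growth-inhibition assay against Candida albicans; IC50 values reported.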

[6] = tested on: Plasmodium falciparum; test: Antiplasmodial activity after 24 hrs against Plasmodium falciparum K1 by [G-3H]hypoxanthine uptake; assay type: functional, organism-based; conditions: K1, 24 h
In short: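 P. falciparum K1 tested by a microculture radioisotope technique, with IC50 as the read-out.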

[7] = tested on: Mycobacterium tuberculosis; test: Antitubercular activity against Mycobacterium tuberculosis H37Ra after 4 days by microplate alamar blue assay; assay type: functional; conditions: 96 h
In short: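 M. tuberculosis H37Ra tested by microplate Alamar Blue assay. MIC was taken as the lowest concentration giving ≥90% growth inhibition.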

[8] = Homo sapiens, KB, read-out: IC50
[9] = Homo sapiens, BC, read-out: IC50
[10] = Chlorocebus sabaeus, Vero, read-out: IC50
[11] = Homo sapiens, NCI-H187, read-out: IC50

| Compound | IC50 [5] [nM] | IC50 [6] [nM] | IC50 [1, 8] [nM] | IC50 [2, 9] [nM] | IC50 [3, 10] [nM] | IC50 [4, 11] [nM] | MIC [7] [µM] | also measured |
| --- | --- | --- | --- | --- | --- | --- | --- | --- |
| CCCCCCCCC/C=C/C(=O)N[C@H]1C[C@@]2(O)C(=O)[C@@H]([C@H]1O)[C@H](OC)[C@@H]1O[C@@H]12 | – | – | – | – | – | – | – | IC50 ([1]; kb): Not Active; IC50 ([2]; bc): Not Active; IC50 ([3]; vero): Not Active; IC50 ([4]; nci-h187): Not Active |
| C[C@@H]1[C@H](O)[C@@H](C)/C=C/C=C/C=C/C=C/C=C/C=C/C=C/[C@H](O[C@@H]2O[C@H](C)[C@@H](O)[C@H](N)[C@@H]2O)C[C@@H]2O[C@](O)(C[C@@H](O)C[C@@H](O)[C@H](O)CC[C@@H](O)C[C@@H](O)CC(=O)O[C@H]1C)C[C@H](O)[C@H]2C(=O)O [AMPHOTERICIN B] | 30 | – | – | – | – | – | – | – |
| C[C@H]1[C@@H](O)O[C@@H]2O[C@@]3(C)CC[C@H]4[C@H](C)CC[C@@H]1[C@@]24OO3 [ARTENIMOL] | – | 4 | – | – | – | – | – | – |
| Cc1c2ccncc2c(C)c2c1[nH]c1ccccc12 [ELLIPTECINE] | – | – | 1380 | 1200 | 1690 | 4400 | – | – |
| CCCCCCCCC/C=C/C(=O)N[C@H]1C[C@@]2(O)C(=O)C=C[C@@H](Cl)[C@@H]2O[C@H]1O [ISARIOTIN F] | 13900 | 5100 | 15800 | 2400 | 2900 | 1600 | 60.4 (≈ 25 µg/mL) | – |
| NNC(=O)c1ccncc1 [ISONIAZID] | – | – | – | – | – | – | 0.37 (≈ 0.0507 µg/mL) | – |
